Data: article PMC7233370 (Journal of medicinal chemistry, 2020)
“Also recorded” adds a separate entry of the source.

Assays:
hGYS1 [1] = biological target: T1, hGYS1 (Homo sapiens, UniProt P13807); test: Activation of hGYS1 by G6P or GlcN6P, 14C-glucose incorporation assay; type: biochemical
T1 sequence (P13807 1-737): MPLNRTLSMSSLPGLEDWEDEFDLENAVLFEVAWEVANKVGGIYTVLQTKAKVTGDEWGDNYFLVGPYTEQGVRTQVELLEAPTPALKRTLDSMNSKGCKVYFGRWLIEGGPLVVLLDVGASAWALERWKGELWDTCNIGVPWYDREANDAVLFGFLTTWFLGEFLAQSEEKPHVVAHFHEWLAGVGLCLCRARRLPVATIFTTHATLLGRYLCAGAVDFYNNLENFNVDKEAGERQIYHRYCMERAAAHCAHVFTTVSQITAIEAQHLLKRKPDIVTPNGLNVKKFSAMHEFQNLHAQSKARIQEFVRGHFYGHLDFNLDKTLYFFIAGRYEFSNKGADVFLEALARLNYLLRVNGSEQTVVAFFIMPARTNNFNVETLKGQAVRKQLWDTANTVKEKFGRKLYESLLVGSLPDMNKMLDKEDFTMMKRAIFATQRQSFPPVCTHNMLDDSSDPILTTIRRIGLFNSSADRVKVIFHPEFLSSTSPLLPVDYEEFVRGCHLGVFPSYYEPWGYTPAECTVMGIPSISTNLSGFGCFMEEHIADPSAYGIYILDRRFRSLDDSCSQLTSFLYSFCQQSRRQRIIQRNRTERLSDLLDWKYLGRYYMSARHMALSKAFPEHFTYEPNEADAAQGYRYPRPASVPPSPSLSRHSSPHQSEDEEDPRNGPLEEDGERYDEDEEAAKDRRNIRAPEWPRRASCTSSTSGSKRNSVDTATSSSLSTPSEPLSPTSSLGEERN
Procedure, shortened: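 Full-length human GYS1 was expressed in insect cells. Radiochemical 14C-glucose incorporation assay run at varied G6P or GlcN6P. % activation was plotted against activator concentration and fitted to a hyperbolic binding equation to give AC50. Done in triplicate.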

hGYS1 [2] = biological target: T1, hGYS1; test: Fluorescence polarization displacement of tracer from hGYS1; type: binding; settings: FP assay with hGYS1
yGsy2p [3] = biological target: T2, yGsy2p (Saccharomyces cerevisiae, UniProt P27472); test: Fluorescence polarization competitive displacement of tracer from yGsy2p; type: binding
T2 sequence (P27472 1-705): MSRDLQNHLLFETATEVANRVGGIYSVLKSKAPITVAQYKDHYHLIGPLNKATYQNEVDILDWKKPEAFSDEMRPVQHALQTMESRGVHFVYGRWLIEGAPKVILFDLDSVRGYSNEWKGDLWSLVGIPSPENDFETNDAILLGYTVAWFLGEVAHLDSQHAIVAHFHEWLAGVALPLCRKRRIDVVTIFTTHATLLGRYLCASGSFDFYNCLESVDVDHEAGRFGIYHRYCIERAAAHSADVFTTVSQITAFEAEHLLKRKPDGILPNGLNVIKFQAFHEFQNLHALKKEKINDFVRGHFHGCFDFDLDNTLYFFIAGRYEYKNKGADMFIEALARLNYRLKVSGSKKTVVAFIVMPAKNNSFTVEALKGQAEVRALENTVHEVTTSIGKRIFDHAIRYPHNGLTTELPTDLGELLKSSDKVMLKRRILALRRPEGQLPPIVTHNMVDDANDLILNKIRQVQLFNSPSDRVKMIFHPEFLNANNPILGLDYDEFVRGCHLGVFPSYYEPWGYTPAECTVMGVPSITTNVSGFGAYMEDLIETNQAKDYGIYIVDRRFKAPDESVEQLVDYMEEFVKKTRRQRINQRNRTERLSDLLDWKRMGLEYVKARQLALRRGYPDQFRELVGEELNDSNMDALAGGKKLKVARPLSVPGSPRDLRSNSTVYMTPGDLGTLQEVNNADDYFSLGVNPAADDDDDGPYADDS
Procedure, shortened: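 Fluorescein-labelled glucosamine-6-phosphate tracer at 20 nM final with 4.2 µM yeast Gsy2p in 15 mM Tris-HCl pH 7.8, 15 mM NaCl. Unlabelled G6P titrated from 0.68 µM to 40 mM. Incubated 10 min at 25°C, then polarization read (ex 485/em 535 nm, mP). EC50 of the displacement fit taken as Kd. Triplicate.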

yGsy2p [4] = biological target: T2, yGsy2p; test: Activation of yGsy2p by G6P, 14C-glucose incorporation assay; type: biochemical
Procedure, shortened: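 His-tagged yeast Gsy2p was expressed in E. coli BL21(DE3) and purified by Ni-NTA then Q-Sepharose. Radiochemical 14C-glucose incorporation assay run at varied G6P. % activation was fitted to a hyperbolic binding equation to give AC50. Done in triplicate.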

yGsy2p [5] = biological target: T2, yGsy2p; test: Fluorescence polarization saturation binding of tracer to yGsy2p
Procedure, shortened: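 Yeast Gsy2p titrated from 0 to 50 µM against 20 nM final fluorescein-labelled glucosamine-6-phosphate tracer in 15 mM Tris-HCl pH 7.8, 15 mM NaCl. Incubated 10 min at 25°C, then polarization read (ex 485/em 535 nm, mP). Saturation curve fitted to a hyperbolic equation for Kd. Triplicate.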

wild-type hGYS1 = biological target: T3, wild-type hGYS1 (Homo sapiens, UniProt P13807); test: 14C-glucose incorporation assay, wild-type hGYS1 inhibition; type: biochemical; settings: for improvement in potency toward hGYS1 relative to H23: ratio of IC50 values versus H23
T3 sequence (P13807 1-737): T1 sequence (P13807 1-737)

yGsy2p Y513L mutant = yGsy2p Y513L mutant (Saccharomyces cerevisiae, UniProt P27472, Y513L); test: Inhibition of yGsy2p active-site mutant Y513L; type: biochemical; settings: saturating G6P (7.2 mM)
yGsy2p [6] = biological target: T2, yGsy2p; test: 14C-glucose incorporation assay, yGsy2p inhibition; type: biochemical; settings: co-variation of UDPG and inhibitor
[7] = biological target: T4, GS activity in Rat-1 cell lysates (Rattus norvegicus, UniProt A2RRU1); test: GS activity in Rat-1 cell lysates, 14C-glucose incorporation; type: biochemical; settings: 100 μM compound; 0.75 mg/mL lysate; 0.2 mM UDPG, 1 mM G6P
T4 sequence (A2RRU1 1-738): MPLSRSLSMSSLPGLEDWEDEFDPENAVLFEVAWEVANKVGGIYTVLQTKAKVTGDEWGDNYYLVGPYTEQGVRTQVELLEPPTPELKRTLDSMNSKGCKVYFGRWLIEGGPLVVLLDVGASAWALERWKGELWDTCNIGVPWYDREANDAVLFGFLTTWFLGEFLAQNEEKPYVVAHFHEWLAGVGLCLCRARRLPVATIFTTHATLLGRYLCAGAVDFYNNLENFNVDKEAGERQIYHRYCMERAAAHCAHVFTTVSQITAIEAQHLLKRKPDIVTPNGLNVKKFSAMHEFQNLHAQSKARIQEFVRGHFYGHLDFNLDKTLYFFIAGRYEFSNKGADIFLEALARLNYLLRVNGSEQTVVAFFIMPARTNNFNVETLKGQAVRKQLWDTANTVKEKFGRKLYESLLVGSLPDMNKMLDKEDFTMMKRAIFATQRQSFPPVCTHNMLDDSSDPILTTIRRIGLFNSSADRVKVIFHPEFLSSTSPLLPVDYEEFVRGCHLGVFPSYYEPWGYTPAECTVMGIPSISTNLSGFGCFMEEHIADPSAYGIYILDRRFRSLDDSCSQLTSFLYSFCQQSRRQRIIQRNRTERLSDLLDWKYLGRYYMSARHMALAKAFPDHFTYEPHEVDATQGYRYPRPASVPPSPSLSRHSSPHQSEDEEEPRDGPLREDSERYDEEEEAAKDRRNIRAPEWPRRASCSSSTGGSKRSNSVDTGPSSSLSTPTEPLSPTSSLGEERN
Procedure, shortened: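 Rat-1 fibroblasts were grown in DMEM/10% FBS to confluence. Cells were lysed in EDTA/EGTA/NaF buffer with protease inhibitors, vanadate and Triton, freeze-scraped, sonicated, and the lysate diluted 2-fold. Assay: 50 mM Tris-HCl pH 7.8, 6.7 mg/ml glycogen, 0.2 mM UDPG, 1 mM G6P, 2% DMSO, test compound 100 µM. Read-out: 14C-glucose incorporation as % of DMSO control.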

[8] = biological target: T5, GS activity in HEK293-PTG cell lysates (Homo sapiens, UniProt P13807); test: GS activity in HEK293-PTG cell lysates, 14C-glucose incorporation; type: biochemical; settings: 100 μM compound; 0.15 mg/mL lysate; 0.2 mM UDPG, 1 mM G6P
T5 sequence (P13807 1-737): T1 sequence (P13807 1-737)
Procedure, shortened: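 HEK293 cells stably transfected with mouse PTG (hygromycin-selected mixed clones) were grown to confluence. Cells were lysed in EDTA/EGTA/NaF buffer with protease inhibitors, vanadate and Triton, freeze-scraped, sonicated, and the lysate diluted 10-fold. Assay: 50 mM Tris-HCl pH 7.8, 6.7 mg/ml glycogen, 0.2 mM UDPG, 1 mM G6P, 2% DMSO, test compound 100 µM. Read-out: 14C-glucose incorporation as % of DMSO control.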

hGYS1Δ634S8,11N = biological target: T6, hGYS1Δ634S8,11N (Homo sapiens, UniProt P13807, S11N/S8N); test: 14C-glucose incorporation assay, hGYS1Δ634S8,11N inhibition; type: biochemical; settings: read-out: inhibition of truncated hGYS1 (hGYS1Δ634S8,11N)
T6 sequence (P13807 1-634 S8N/S11N limits assumed): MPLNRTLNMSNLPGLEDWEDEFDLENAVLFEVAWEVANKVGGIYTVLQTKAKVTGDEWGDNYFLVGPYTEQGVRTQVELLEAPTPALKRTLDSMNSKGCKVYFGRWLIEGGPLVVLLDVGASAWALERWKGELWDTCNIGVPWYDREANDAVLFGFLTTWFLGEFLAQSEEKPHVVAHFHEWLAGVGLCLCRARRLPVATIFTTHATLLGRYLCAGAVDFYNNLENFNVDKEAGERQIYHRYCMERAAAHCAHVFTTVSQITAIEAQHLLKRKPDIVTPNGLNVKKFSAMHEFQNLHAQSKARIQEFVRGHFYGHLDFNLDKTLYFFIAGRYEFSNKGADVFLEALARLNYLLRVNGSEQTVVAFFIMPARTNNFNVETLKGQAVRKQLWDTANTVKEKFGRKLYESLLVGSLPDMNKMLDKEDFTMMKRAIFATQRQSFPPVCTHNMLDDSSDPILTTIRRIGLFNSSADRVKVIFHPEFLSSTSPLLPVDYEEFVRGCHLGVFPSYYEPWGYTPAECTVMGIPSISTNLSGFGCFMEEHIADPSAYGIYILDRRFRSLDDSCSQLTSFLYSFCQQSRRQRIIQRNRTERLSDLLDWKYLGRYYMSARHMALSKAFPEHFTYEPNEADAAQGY

yGsy2p Y513L mutant, sequence (P27472 whole entry Y513L): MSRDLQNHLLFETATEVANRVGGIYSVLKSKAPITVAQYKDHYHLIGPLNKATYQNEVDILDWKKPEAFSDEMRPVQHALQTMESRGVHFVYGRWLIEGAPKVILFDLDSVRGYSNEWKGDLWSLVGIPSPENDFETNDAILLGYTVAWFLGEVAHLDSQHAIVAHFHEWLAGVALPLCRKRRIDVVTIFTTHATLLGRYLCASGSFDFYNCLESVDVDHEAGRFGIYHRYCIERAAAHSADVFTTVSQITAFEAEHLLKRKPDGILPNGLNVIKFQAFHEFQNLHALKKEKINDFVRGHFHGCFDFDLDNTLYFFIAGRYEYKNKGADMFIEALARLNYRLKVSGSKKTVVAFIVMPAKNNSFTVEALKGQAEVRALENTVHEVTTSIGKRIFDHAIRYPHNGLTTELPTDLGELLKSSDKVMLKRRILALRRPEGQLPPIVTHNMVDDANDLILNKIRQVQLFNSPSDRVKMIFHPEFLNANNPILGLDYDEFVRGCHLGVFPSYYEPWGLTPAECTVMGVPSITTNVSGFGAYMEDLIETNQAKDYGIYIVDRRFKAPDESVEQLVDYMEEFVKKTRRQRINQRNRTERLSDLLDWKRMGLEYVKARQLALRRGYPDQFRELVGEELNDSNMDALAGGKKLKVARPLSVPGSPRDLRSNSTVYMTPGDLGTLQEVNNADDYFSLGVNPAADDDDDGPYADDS

N[C@H]1C(O)O[C@H](COP(=O)(O)O)[C@@H](O)[C@@H]1O (stereo partly drawn) [GlcN6P, glucosamine-6-phosphate]
AC50 (hGYS1 [1]): 5900 ± 100 µM

O=C[C@H](O)[C@@H](O)[C@H](O)[C@H](O)COP(=O)(O)O [Compound G6P, glucose-6-phosphate]
AC50 (hGYS1 [1]): 1600 ± 100 µM
displacement of GlcN6P-coupled fluorophore or fluorophore alone from hGYS1 (hGYS1 [2]): unable to displace
Kd (yGsy2p [3]): 70.9 ± 3.6 µM
AC50 (yGsy2p [4]): 98.1 ± 3.1 µM

O=C(CSCCC(=O)N[C@@H]1[C@@H](O)[C@H](O)[C@@H](COP(=O)(O)O)O[C@H]1O)Nc1ccc(-c2c3ccc(=O)cc-3oc3cc(O)ccc23)c(C(=O)O)c1 [GlcN6P-fluorescein-5-Ex]
Kd (yGsy2p [5]): 7.6 ± 0.7 µM

Oc1ccc(-c2c(-c3ccc(O)c(O)c3O)n[nH]c2C(F)(F)F)cc1 [Compound 23, 4-(4-(4-hydroxyphenyl)-3-(trifluoromethyl)-1H-pyrazol-5-yl)pyrogallol]
improvement in potency toward hGYS1 relative to H23 (wild-type hGYS1): more than 300 fold
mode of inhibition for wild-type hGYS1 (wild-type hGYS1; versus UDPG): competitive
inhibition of Y513L mutant compared with wild-type yGsy2p (yGsy2p Y513L mutant): compromised; also recorded: decreased potency

O=c1ccn([C@@H]2O[C@H](COP(=O)(O)OP(=O)(O)O)[C@@H](O)[C@H]2O)c(=O)[nH]1 [UDP, reference compound]
mode of inhibition of yGsy2p with respect to varied UDPG (yGsy2p [6]): competitive

Cc1[nH]nc(-c2ccc(O)c(O)c2O)c1-c1ccc(Cl)cc1 [Compound 11]
improvement in potency toward hGYS1 relative to H23 (wild-type hGYS1): 16 fold

COc1cc(-c2c(-c3ccccc3)ncn2CCC2CCCN2C)ccc1O (racemic) [Compound H23, (rac)-2-methoxy-4-(1-(2-(1-methylpyrrolidin-2-yl)ethyl)-4-phenyl-1H-imidazol-5-yl)phenol]
reduction of synthase activity in Rat-1 cell lysate [7]: did not significantly inhibit
reduction of synthase activity in HEK293-PTG cell lysate [8]: did not significantly inhibit
mode of inhibition of yGsy2p with respect to varied UDPG (yGsy2p [6]): competitive
inhibition at 100 µM (hGYS1Δ634S8,11N): > 20%

O=C(O)CCc1ccc(-c2ccccc2)n1-c1ccc(O)cc1 [Compound 7]
improvement in potency toward hGYS1 relative to H23 (wild-type hGYS1): 2 fold
reduction of synthase activity in Rat-1 cell lysate [7]: did not significantly inhibit
reduction of synthase activity in HEK293-PTG cell lysate [8]: did not significantly inhibit
